Data as given in ChEMBL document CHEMBL1125496, “New potent mitomycin derivatives: synthesis and antitumor activity of 7,7-(ethylenedioxy)mitomycins” (J Med Chem, 1992).

Legend:
HeLa [1] = assay: In vitro anticellular activity against HeLa cells.; assay type: functional, cell-based, Homo sapiens
In short: (§1)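 HeLa S3 cells seeded on day 0, then exposed to drug for 1 h on day 1. Anticellular activity determined by a previously described method and reported as 1 h IC50 in μM.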

Mus musculus [2] = assay: In vivo antitumor activity against P388 leukemia cells (ip)in mice and maximal increase in life span calculated as (T/C-1)*100 at the optimal dose of 0.50 mg/kg (%ILS max of mitomycin C at the optimal dose of 6.0 mg/kg); assay type: functional
Mus musculus [3] = assay: In vivo antitumor activity against P388 leukemia cells (ip)in mice and maximal increase in life span calculated as (T/C-1)*100 at the optimal dose of 5 mg/kg (%ILS max of mitomycin C at the optimal dose of 4.0 mg/kg).; assay type: functional
Mus musculus [4] = assay: In vivo antitumor activity against P388 leukemia cells (ip)in mice and maximal increase in life span calculated as (T/C-1)*100 at the optimal dose of 3 mg/kg (%ILS max of mitomycin C at the optimal dose of 6.0 mg/kg); assay type: functional
Mus musculus [5] = assay: In vivo antitumor activity against P388 leukemia cells (ip)in mice and maximal increase in life span calculated as (T/C-1)*100 at the optimal dose of 5 mg/kg (%ILS max of mitomycin C at the optimal dose of 6.0 mg/kg).; assay type: functional
Mus musculus [6] = assay: In vivo antitumor activity against P388 leukemia cells (ip)in mice and maximal increase in life span calculated as (T/C-1)*100 at the optimal dose of 0.75 mg/kg (%ILS max of mitomycin C at the optimal dose of 6.0 mg/kg); assay type: functional
Mus musculus [7] = assay: In vivo antitumor activity against P388 leukemia cells (ip)in mice and maximal increase in life span calculated as (T/C-1)*100 at the optimal dose of 2.5 mg/kg (%ILS max of mitomycin C at the optimal dose of 6.0 mg/kg).; assay type: functional
Mus musculus [8] = assay: In vivo antitumor activity against P388 leukemia cells (ip)in mice and maximal increase in life span calculated as (T/C-1)*100 at the optimal dose of 13 mg/kg (%ILS max of mitomycin C at the optimal dose of 4.0 mg/kg).; assay type: functional
Mus musculus [9] = assay: In vivo antitumor activity against P388 leukemia cells (ip)in mice and maximal increase in life span calculated as (T/C-1)*100 at the optimal dose of 0.39 mg/kg (%ILS max of mitomycin C at the optimal dose of 4.0 mg/kg).; assay type: functional
HeLa [10] = assay: The compound was tested in vitro for its anticellular activity against HeLa cells.; assay type: functional, cell-based; details: Homo sapiens; in short: as §1
Mus musculus [11] = assay: In vivo antitumor activity against P388 leukemia cells (ip)in mice and maximal increase in life span calculated as (T/C-1)*100 at the optimal dose of 2.5 mg/kg (%ILS max of mitomycin C at the optimal dose of 4.0 mg/kg).; assay type: functional
Mus musculus [12] = assay: TIn vivo antitumor activity against P388 leukemia cells (ip)in mice and maximal increase in life span calculated as (T/C-1)*100 at the optimal dose of 5 mg/kg (%ILS max of mitomycin C at the optimal dose of 4.0 mg/kg).; assay type: functional
Mus musculus [13] = assay: In vivo antitumor activity against P388 leukemia cells (ip)in mice and maximal increase in life span calculated as (T/C-1)*100 at the optimal dose of 3.1 mg/kg (%ILS max of mitomycin C at the optimal dose of 4.0 mg/kg).; assay type: functional
Mus musculus [14] = assay: In vivo antitumor activity against P388 leukemia cells (ip)in mice and maximal increase in life span calculated as (T/C-1)*100 at the optimal dose of 4.0-6.0 mg/kg; assay type: functional
Mus musculus [15] = assay: In vivo antitumor activity against P388 leukemia cells (ip)in mice and maximal increase in life span calculated as (T/C-1)*100 at the optimal dose of 13 mg/kg (%ILS max of mitomycin C at the optimal dose of 6.0 mg/kg).; assay type: functional

In the case of CO[C@@]12[C@H](COC(N)=O)C3=C(C(OC(C)=O)=C(C)C4(OCCO4)C3=O)N1C[C@@H]1N[C@@H]12, the IC50 (HeLa [1]; Homo sapiens, HeLa) is reported as 4400 nM and the ILS max (Mus musculus [2]) is reported as 63%.
CC1C(=O)C2=C(C(=O)C13OCCO3)[C@H](COC(N)=O)[C@@]1(O)[C@@H]3[C@H](CN21)N3C (stereo partly specified) was tested, and the IC50 (HeLa [1]; Homo sapiens, HeLa) was 4400 nM and the ILS max (Mus musculus [3]) was 73%.
CO[C@@]12[C@H](COC(N)=O)C3=C(C(OC(=O)c4ccccc4)=C(C)C4(OCCO4)C3=O)N1C[C@@H]1N[C@@H]12 showed an IC50 (HeLa [1]; Homo sapiens, HeLa) of 540 nM and an ILS max (Mus musculus [4]) of 71%.
For CO[C@@]12[C@H](COC(N)=O)C3=C(C(OC(=O)CCC(C)=O)=C(C)C4(OCCO4)C3=O)N1C[C@@H]1N[C@@H]12, the ILS max (Mus musculus [5]) was 80% and the IC50 (HeLa [1]; Homo sapiens, HeLa) was 590 nM.
Work on CCCCCCCCCCCC(=O)OC1=C(C)C2(OCCO2)C(=O)C2=C1N1C[C@@H]3N[C@@H]3[C@]1(OC)[C@@H]2COC(N)=O yielded an IC50 (HeLa [1]; Homo sapiens, HeLa) of 94 nM and an ILS max (Mus musculus [6]) of 67%.
For CO[C@@]12[C@H](COC(N)=O)C3=C(C(=O)C(C)(Cl)C4(OCCO4)C3=O)N1C[C@@H]1N[C@@H]12 (stereo in doubt; 13b), the IC50 (HeLa [1]; hela) was 3200 nM and the ILS max (Mus musculus [7]) was 60%.
CCCCCCCC(=O)OC1=C(C)C2(OCCO2)C(=O)C2=C1N1C[C@@H]3N[C@@H]3[C@]1(OC)[C@@H]2COC(N)=O showed an IC50 (HeLa [1]; Homo sapiens, HeLa) of 360 nM.
Work on CN1[C@H]2[C@@H]1CN1C3=C(C(=O)C4(OCCO4)C(C)(Cl)C3=O)[C@H](COC(N)=O)[C@@]21O (stereo partly specified) yielded an IC50 (HeLa [1]; Homo sapiens, HeLa) of 50000 nM and an ILS max (Mus musculus [8]) of 59%.
CO[C@@]12[C@H](COC(N)=O)C3=C(C(=O)C(C)(Cl)C4(OCCO4)C3=O)N1C[C@@H]1N[C@@H]12 (stereo in doubt; 13c) gave an IC50 (HeLa [1]; hela) of 590 nM and an ILS max (Mus musculus [7]) of 73%.
With CO[C@@]12[C@H](COC(N)=O)C3=C(C(=O)C(C)C4(OCCO4)C3=O)N1C[C@@H]1N[C@@H]12 (stereo partly specified) the ILS max (Mus musculus [9]) was 69% and the IC50 (HeLa [1]; Homo sapiens, HeLa) was 41 nM.
CCOC(=O)OC1=C(C)C2(OCCO2)C(=O)C2=C1N1C[C@@H]3N[C@@H]3[C@]1(OC)[C@@H]2COC(N)=O was tested, and the IC50 (HeLa [10]) was 870 nM.
In the case of CO[C@@]12[C@H](COC(N)=O)C3=C(C(=O)C(C)C4(OCCO4)C3=O)N1C[C@H]1[C@@H]2N1C (stereo partly specified), the ILS max (Mus musculus [11]) is reported as 53% and the IC50 (HeLa [1]; Homo sapiens, HeLa) is reported as 600 nM.
For CO[C@]12[C@@H]3[C@H](CN1C1=C(C(=O)C4(OCCO4)C(C)C1=O)[C@@H]2COC(N)=O)N3C (stereo partly specified), the IC50 (HeLa [1]; Homo sapiens, HeLa) was 3100 nM and the ILS max (Mus musculus [12]) was 80%.
COC1=C(C)C2(OCCO2)C(=O)C2=C1N1C[C@@H]3N[C@@H]3[C@]1(OC)[C@@H]2COC(N)=O showed an IC50 (HeLa [1]; Homo sapiens, HeLa) of 20000 nM and an ILS max (Mus musculus [13]) of 41%.
In the case of CO[C@@]12[C@H](COC(N)=O)C3=C(C(OC(=O)C(C)(C)C)=C(C)C4(OCCO4)C3=O)N1C[C@@H]1N[C@@H]12, the IC50 (HeLa [10]) is reported as 8100 nM.
CO[C@@]12[C@H](COC(N)=O)C3=C(C(=O)C(C)=C(N)C3=O)N1C[C@@H]1N[C@@H]12 [MITOMYCIN] gave an IC50 (HeLa [1]; Homo sapiens, HeLa) of 810 nM and an ILS max (Mus musculus [14]) of 52%.
With CC(=O)OC1=C(C)C2(OCCO2)C(=O)C2=C1N1C[C@H]3[C@H](N3C)[C@]1(O)[C@H]2COC(N)=O (stereo partly specified) the ILS max (Mus musculus [15]) was 71% and the IC50 (HeLa [1]; Homo sapiens, HeLa) was 4400 nM.
